# Calls of active or inactive are those of the source. The calls are words filed in the database; no cut-off is given here.
# Tests used:
# [1] = molecular target: T1, Hypoxia-inducible factor 1-alpha (Homo sapiens, UniProt Q16665); experiment: Inhibition of hypoxia-induced HIF1 alpha transcriptional activity in human HeLa cells transfected with luciferase reporter containing of HRE assessed as reduction in luciferase activity incubated for 1 hrs under normoxic condition followed by incubation under hypoxic condition for 24 hrs by luciferase reporter gene assay; assay type: cell-based
# [2] = Drug localization in mitochondria of human HeLa cells at 1 uM incubated for 3 hrs by MitoTracker Red CMXRos and Hoechst 33342 staining based assay; assay type: ADME
# In short: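 HeLa cells exposed 3 h to 1 μM BODIPY-FL fluorescent probe. MitoTracker Red CMXRos (100 nM) and Hoechst 33342 (10 μM) added, then cells fixed and imaged by fluorescence microscopy.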
# [3] = molecular target: ATP synthase F(1) complex subunit beta, mitochondrial (Homo sapiens) (UniProt P06576); experiment: Competitive binding affinity to ATP5B in human HeLa cell mitochondrial fraction in presence of KUSC-5051 by LC-MS/MS analysis; conditions: Mitochondria
# In short: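 HeLa S3 lysate fractionated into debris (1 mg/mL), mitochondrial (0.8 mg/mL) and cytosol (0.6 mg/mL) fractions. Fractions incubated with DMSO or 300 μM competitor, with or without 30 μM photoaffinity probe, 1 h at 37 °C, then UV 365 nm for 30 min. Click labeling, NeutrAvidin enrichment, SDS-PAGE. The ~60 kDa band was trypsin-digested 12 h at 37 °C for LC-MS/MS, with confirmation by anti-ATP5B western blot.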
# HeLa S3 = experiment: Cytotoxicity against human HeLa S3 cells assessed as reduction in cell viability incubated for 72 hrs by cell proliferation assay; assay type: functional, cell-based; conditions: HeLa S3, 72 h
# In short: (§1)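 Cells seeded at 1.5 × 10³ per well and grown 24 h, then exposed to solvent or serial dilutions of test compound for 72 h. Viability read with Cell Counting Kit-8. Triplicate wells (n = 3); representative of two independent experiments.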
# HT-1080 = experiment: Cytotoxicity against human HT-1080 cells assessed as reduction in cell viability incubated for 72 hrs by cell proliferation assay; assay type: functional, cell-based; conditions: HT-1080, 72 h; in short: as §1
# [4] = molecular target: ATP synthase F(1) complex catalytic subunit beta, mitochondrial (Bos taurus) (UniProt P00829); experiment: Inhibition of ATP5B in bovine heart mitochondrial solution assessed as complex V activity at 12.6 nM incubated for 2 hrs by spectrophotometry; conditions: Mitochondria
# In short: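 Bovine heart mitochondria solution used as the ATP synthase (complex V) source. Compound was incubated 2 h at 25 °C with DMSO at 1.0%. Activity followed as consumption of supplemented NADH by absorbance at 340 nm on a spectrophotometer. Oligomycin was the positive control. n = 3; representative of three independent experiments; Student's t-test.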
# HeLa [5] = experiment: Inhibition of mitochondrial complex V in human HeLa cells assessed as reduction in oxygen consumption rate at 0.1 to 1 uM for 1.5 hrs cells pretreated with FCCP/antimycin A/rotenone by XF mito stress test assay; assay type: cell-based; conditions: dose 0.1-1 µM
# In short: (§2)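 HeLa cells at 80–90% confluency equilibrated 1.5 h at 37 °C without CO₂. OCR recorded at baseline and after sequential injections: compound (0.1, 1, 10 μM) or oligomycin 0.5 μM, then FCCP 0.5 μM, then rotenone/antimycin A (0.5 μM each). Seahorse XF analyzer; n = 6, mean ± SEM.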
# [6] = molecular target: ATP synthase F(1) complex catalytic subunit beta, mitochondrial (Bos taurus) (UniProt P00829); experiment: Inhibition of ATP5B in bovine heart mitochondrial solution assessed as complex V activity at 10 to 100 nM incubated for 2 hrs by spectrophotometry; conditions: Mitochondria, dose 10-100 nM
# In short: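 Complex V activity measured in bovine heart mitochondria solution with ATP synthase. Compound at 10 and 100 nM; DMSO 1.0% vehicle; oligomycin 12.6 μM as positive control. Incubated 2 h at 25 °C, monitoring absorbance at 340 nm for NADH consumption. n = 3; representative of three experiments; Student's t-test.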
# [7] = molecular target: T1, Hypoxia-inducible factor 1-alpha; experiment: Inhibition of hypoxia-induced HIF1 alpha transcriptional activity in human HeLa cells assessed as reduction in VEGF mRNA level at 3 uM incubated for 1 hrs under normoxic condition followed by incubation under hypoxic condition for 24 hrs by quantitative RT-PCR analysis; assay type: cell-based; conditions: time 25.0 hrs
# [8] = molecular target: T1, Hypoxia-inducible factor 1-alpha; experiment: Inhibition of hypoxia-induced HIF1 alpha transcriptional activity in human HeLa cells assessed as HIF1alpha protein level incubated for 1 hrs under normoxic condition followed by incubation under hypoxic condition for 24 hrs by Western blotting analysis; assay type: cell-based; conditions: time 25.0 hrs
# HeLa [9] = experiment: Inhibition of mitochondrial complex V in human HeLa cells assessed as reduction in oxygen consumption rate at 0.1 to 1 uM for 1.5 hrs by XF mito stress test assay; assay type: cell-based; conditions: dose 0.1-1 µM; in short: as §2
# [10] = molecular target: T1, Hypoxia-inducible factor 1-alpha; experiment: Inhibition of hypoxia-induced HIF1 alpha transcriptional activity in human HeLa cells assessed as reduction in CA9 mRNA level at 3 uM incubated for 1 hrs under normoxic condition followed by incubation under hypoxic condition for 24 hrs by quantitative RT-PCR analysis; assay type: cell-based; conditions: time 25.0 hrs
# [11] = molecular target: T1, Hypoxia-inducible factor 1-alpha; experiment: Inhibition of hypoxia-induced HIF1 alpha transcriptional activity in human HeLa cells at 3 uM incubated for 1 hrs under normoxic condition followed by incubation under hypoxic condition for 24 hrs by quantitative RT-PCR analysis; assay type: cell-based; conditions: time 25.0 hrs
SMILES,IC50 [1] [µM],other results
O=C(Nc1ccccc1Br)c1ccn(Cn2cc([N+](=O)[O-])cn2)n1,45,
Cc1cc(C)n2c1C=C1C=C(CCC(=O)Nc3cnn(Cn4ccc(C(=O)Nc5ccc(C(F)(F)F)cc5)n4)c3)C=[N+]1[B-]2(F)F,,Drug uptake [2]: Active
CC(C)c1ccc(NC(=O)c2ccn(Cn3cc([N+](=O)[O-])cn3)n2)cc1,21,
O=C(Nc1ccc(F)cc1F)c1ccn(Cn2cc([N+](=O)[O-])cn2)n1,81,
C#CCCCC1(CCC(=O)Nc2cnn(Cn3ccc(C(=O)Nc4ccc(C(F)(F)F)cc4)n3)c2)N=N1,,Activity [3]: Active
O=C(Nc1ccc(Br)cc1)c1ccn(Cn2cnc([N+](=O)[O-])c2)n1,58,
O=C(Nc1ccccc1O)c1ccn(Cn2cc([N+](=O)[O-])cn2)n1,> 100,
COc1ccc(NC(=O)c2ccn(Cn3cc([N+](=O)[O-])cn3)n2)cc1,> 100,
CC[C@@H]1/C=C/C=C/C[C@H](C)[C@@H](O)[C@](C)(O)C(=O)[C@H](C)[C@@H](O)[C@H](C)C(=O)[C@H](C)[C@@H](O)[C@H](C)/C=C/C(=O)O[C@H]2[C@@H](C)[C@@H](CC1)O[C@@]1(CC[C@@H](C)[C@@H](C[C@@H](C)O)O1)[C@@H]2C,,IC50 (HeLa S3): 5.3 µM; IC50 (HT-1080): < 0.1 µM; inhibition [4]: Active
O=C(Nc1ccc(Cl)cc1Cl)c1ccn(Cn2cc([N+](=O)[O-])cn2)n1,35,
O=C(Nc1cccc(Br)c1)c1ccn(Cn2cc([N+](=O)[O-])cn2)n1,35,
O=C(Nc1ccccc1)c1ccn(Cn2cc([N+](=O)[O-])cn2)n1,> 100,
O=C(Nc1ccc(Br)cc1)c1ccn(Cn2ccc([N+](=O)[O-])c2)n1,27,
O=C(Nc1ccc(Cl)c(Cl)c1)c1ccn(Cn2cc([N+](=O)[O-])cn2)n1,13,
O=C(Nc1ccc(Br)cc1)c1ccn(Cn2ccnc2)n1,34,

# More lines, main results first:
IC50 [1] [µM],SMILES,other results
66,O=C(Nc1ccc(Br)cc1)c1ccn(Cn2cccn2)n1,
1.8,CCCC(=O)Nc1cnn(Cn2ccc(C(=O)Nc3ccc(C(F)(F)F)cc3)n2)c1,
1.4,O=C(Cc1ccccc1)Nc1cnn(Cn2ccc(C(=O)Nc3ccc(C(F)(F)F)cc3)n2)c1,
20,Nc1cnn(Cn2ccc(C(=O)Nc3ccc(Br)cc3)n2)c1,
18,O=C(Nc1ccc(Br)cc1)c1ccn(Cn2cc([N+](=O)[O-])cn2)n1,
1.2,CCCNc1cnn(Cn2ccc(C(=O)Nc3ccc(C(F)(F)F)cc3)n2)c1,
20,O=C(Nc1ccc(Cl)cc1)c1ccn(Cn2cc([N+](=O)[O-])cn2)n1,
14,CC(=O)Nc1cnn(Cn2ccc(C(=O)Nc3ccc(Br)cc3)n2)c1,
6.9,CC(C)C(=O)Nc1cnn(Cn2ccc(C(=O)Nc3ccc(C(F)(F)F)cc3)n2)c1,
18,O=C(Nc1ccc(C(F)(F)F)cc1)c1ccn(Cn2cc([N+](=O)[O-])cn2)n1,
33,O=C(Nc1cccc(C(F)(F)F)c1)c1ccn(Cn2cc([N+](=O)[O-])cn2)n1,
28,O=C(Nc1ccc(F)cc1)c1ccn(Cn2cc([N+](=O)[O-])cn2)n1,
1.2,CCC(=O)Nc1cnn(Cn2ccc(C(=O)Nc3ccc(C(F)(F)F)cc3)n2)c1,inhibition (HeLa [5]): Active; IC50 (HeLa S3): 34.5 µM; IC50 (HT-1080): 0.6 µM; inhibition [6]: Active; inhibition [7]: Active; inhibition [8]: Dose-Dependent Effect; inhibition (HeLa [9]): Active; Activity [3]: Active; inhibition [10]: Active; inhibition [11]: Active
5.5,CC(=O)Nc1cnn(Cn2ccc(C(=O)Nc3ccc(C(F)(F)F)cc3)n2)c1,

# Source: ChEMBL document CHEMBL4808255, “Design, synthesis, and target identification of new hypoxia-inducible factor 1 (HIF-1) inhibitors containing 1-alkyl-1H-pyrazole-3-carboxamide moiety” (Bioorg Med Chem, 2021)
